Active and inactive are the calls of the source. The calls are words filed in the database; no cut-off is given here.
Tests used:
[1] = tested on: Human immunodeficiency virus 1; assay: Cytostatic concentration against […] virus strains IIIB and ROD, in T-lymphocytic MT-4 cells; type: functional; settings: Human immunodeficiency virus 1, MT4
Procedure, shortened: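 T-lymphocytic MT-4 cells were tested alongside HIV-1 IIIB and HIV-2 ROD antiviral assays. The CC50 is the 50% cytostatic concentration for the MT-4 cells.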

[2] = tested on: Vesicular stomatitis virus; assay: Minimum cytotoxic concentration against vesicular stomatitis virus in HeLa cell cultures; type: functional
[3] = tested on: Human alphaherpesvirus 1; assay: Activity against herpes simplex virus 1 (HSV-1) strain KOS, was determined; No activity; type: functional, organism-based
[4] = tested on: Human alphaherpesvirus 2; assay: Activity against herpes simplex virus 2 (HSV-2) […], was determined; No activity; type: functional, organism-based
[5] = tested on: Vero; assay: Activity was evaluated in vero cell cultures; Cytotoxic; type: functional, cell-based; settings: Chlorocebus sabaeus
[6] = tested on: Coxsackievirus B4; assay: Minimum cytotoxic concentration against Coxsackie B4 virus in HeLa cell cultures; type: functional
[7] = tested on: Vaccinia virus; assay: Minimum cytotoxic concentration against vaccinia virus, was determined; type: functional, organism-based; settings: Orthopoxvirus vaccinia
[8] = tested on: Respiratory syncytial virus; assay: Minimum cytotoxic concentration against respiratory syncytial virus in HeLa cell cultures; type: functional
[9] = tested on: E6SM; assay: Minimum concentration required to cause a microscopically detectable alteration of normal cell morphology in human embryonic skin muscle (E6SM) cell cultures; type: functional; settings: for minimal effective concentration: read-out: MEC
Procedure, shortened: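 E6SM cell cultures were examined by microscopy. The value is the minimum concentration giving a detectable alteration of normal cell morphology.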

[10] = Minimum cytotoxic concentration against respiratory syncytial virus in HeLa cell cultures, was determined; type: functional
[11] = tested on: Vesicular stomatitis virus; assay: Activity against vesicular stomatitis virus, was determined; No activity; type: functional, organism-based
[12] = tested on: Vaccinia virus; assay: Activity against vaccinia virus, was determined; No activity; type: functional, organism-based; settings: Orthopoxvirus vaccinia
[13] = Minimum cytotoxic concentration against Coxsackie B4 virus in HeLa cell cultures, was determined.; type: functional, Coxsackievirus B4
[14] = tested on: Vero; assay: Antiviral activity was evaluated in vero cell cultures.; type: functional; settings: Chlorocebus sabaeus
[15] = Minimum cytotoxic concentration against vesicular stomatitis virus in HeLa cell cultures, was determined.; type: functional
[16] = tested on: Human alphaherpesvirus 2; assay: Activity against herpes simplex virus 2 (HSV-2) strain G, was determined; No activity; type: functional, organism-based
[17] = target: T1, Adenosylhomocysteinase (Homo sapiens, UniProt P23526); assay: Inhibitory constant for S-adenosyl-homocysteine hydrolase, was determined using Kitz and Wilson equation {Kobs = Kinact. [I]/(Ki + [I])}.
Target sequence in this assay (P23526 whole entry): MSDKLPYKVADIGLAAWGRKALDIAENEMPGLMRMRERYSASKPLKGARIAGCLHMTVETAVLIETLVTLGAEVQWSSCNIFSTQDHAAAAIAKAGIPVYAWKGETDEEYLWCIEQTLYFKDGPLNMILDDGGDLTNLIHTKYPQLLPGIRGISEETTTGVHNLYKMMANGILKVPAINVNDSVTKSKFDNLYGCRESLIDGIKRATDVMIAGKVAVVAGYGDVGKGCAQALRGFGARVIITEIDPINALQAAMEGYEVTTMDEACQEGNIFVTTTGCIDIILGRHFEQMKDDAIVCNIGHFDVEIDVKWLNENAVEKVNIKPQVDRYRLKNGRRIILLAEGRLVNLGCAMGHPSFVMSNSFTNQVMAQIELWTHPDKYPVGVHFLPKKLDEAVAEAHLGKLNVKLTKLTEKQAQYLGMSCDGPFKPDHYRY

[18] = tested on: Human betaherpesvirus 5; assay: 50 % effective concentration against cytomegalo virus (CMV); type: functional, organism-based
Procedure, shortened: (§1)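 Human embryonic lung (HEL) cells were used against CMV strains AD-169 and Davis and VZV strains YS, OKA, 07/1 and YS/R. EC50 values are for the antiviral effect. The minimum cytotoxic concentration and CC50 for HEL cells were measured alongside.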

[19] = target: T1, Adenosylhomocysteinase; assay: Inactivation constant for S-adenosyl-homocysteine hydrolase, was determined using Kitz and Wilson equation {Kobs = Kinact. [I]/(Ki + [I])}.
Target sequence in this assay (P23526 2-432 limits assumed): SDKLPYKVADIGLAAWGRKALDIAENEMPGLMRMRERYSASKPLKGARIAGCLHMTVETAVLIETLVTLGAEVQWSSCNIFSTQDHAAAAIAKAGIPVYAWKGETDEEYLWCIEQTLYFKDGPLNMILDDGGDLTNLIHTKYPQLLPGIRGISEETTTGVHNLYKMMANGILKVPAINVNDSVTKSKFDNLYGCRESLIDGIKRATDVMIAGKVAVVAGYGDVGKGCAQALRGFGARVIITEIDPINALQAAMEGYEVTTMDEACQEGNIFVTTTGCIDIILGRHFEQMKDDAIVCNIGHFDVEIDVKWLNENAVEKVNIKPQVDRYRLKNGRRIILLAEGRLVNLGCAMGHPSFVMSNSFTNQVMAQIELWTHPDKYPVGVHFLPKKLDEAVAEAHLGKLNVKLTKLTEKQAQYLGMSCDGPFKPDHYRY

[20] = target: T1, Adenosylhomocysteinase; assay: Percent NAD+ content after incubation of S-adenosyl-homocysteine hydrolase (5.8 uM) with 100 uM of compound at 37 degree C for 20 min; type: functional
Procedure, shortened: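 Enzyme in 50 mM potassium phosphate pH 7.2 with 1 mM EDTA. After the inhibitor step, cofactors were released with 5 N HClO4. NAD+ was quantified by C18 RP-HPLC at 258 nm, using a 2–98% acetonitrile gradient over 25 min against 25 mM phosphate pH 3.2 containing 10 mM heptane sulfonic acid.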
Target sequence in this assay (P23526 2-432 limits assumed): as above

[21] = target: T1, Adenosylhomocysteinase; assay: Percent S-adenosyl-homocysteine hydrolase (210 nM) activity remaining after incubating with 100 uM at 37 degree C for 20 minutes
Procedure, shortened: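 Human enzyme preincubated with compound in 50 mM potassium phosphate pH 7.2, 1 mM EDTA. Residual activity measured in the synthetic direction: 1 mM Ado plus 1 mM Hcy, 37 °C, 1 min, stopped with HClO4. AdoHcy quantified by RP-HPLC at 258 nm. Duplicate determinations averaged.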
Target sequence in this assay (P23526 2-432 limits assumed): as above

[22] = tested on: Vero; assay: Antiviral activity (cytotoxicity) was evaluated in vero cell cultures.; type: functional, Chlorocebus sabaeus
[23] = tested on: Human alphaherpesvirus 3; assay: 50 % effective concentration against Varicella-Zoster virus (VZV) was determined.; type: functional, organism-based; procedure, shortened: as §1
[24] = target: T1, Adenosylhomocysteinase; assay: Inactivation constant for aS-adenosylhomocysteine hydrolase, was determined using Kitz and Wilson equation {Kobs = Kinact. [I]/(Ki + [I])}.
Target sequence in this assay (P23526 2-432 limits assumed): as above

[25] = tested on: HEL; assay: Minimum cytotoxic concentration determined in embryonic lung (HEL) cells against human CMV, strains AD-169 and Davis and VZV, strains YS, OKA, 07/1, and YS/R; type: functional; procedure, shortened: as §1
[26] = tested on: HEL; assay: Minimum cytotoxic concentration determined in embryonic lung (HEL) cells; type: functional, Homo sapiens; procedure, shortened: as §1
[27] = tested on: HEL; assay: 50 % cytotoxic concentration for human embryonic lung (HEL) cells; type: functional; procedure, shortened: as §1
[28] = target: T1, Adenosylhomocysteinase; assay: Percent NAD+ content after incubation of AS-adenosylhomocysteine hydrolase (5.8 uM) with 100 uM of compound at 37 degree C for 20 min; type: functional
Procedure, shortened: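 Human AdoHcy hydrolase at 5.8 μM was preincubated with 100 μM inhibitor in 50 mM potassium phosphate, pH 7.2, with 1 mM EDTA, at 37 °C for 20 min. Cofactors were released with HClO4. NAD+ was quantified by C18 RP-HPLC (25 mM phosphate pH 3.2 with heptane sulfonic acid; acetonitrile gradient) with detection at 258 nm. Values are % NAD+ remaining.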
Target sequence in this assay (P23526 2-432 limits assumed): as above

In the case of O=c1ccn(C2O[C@H](/C=C/C=C(Br)Br)[C@@H](O)[C@H]2O)c(=O)[nH]1 (some centres undefined), the CC50 [1] is reported as 300 µM, the MCC50 [2] is reported as “>=200 uM” and the “antiviral activity against HSV-1” value [3] is reported as “inactive”. For the same molecule, the MCC50 [4] was “inactive”, the Activity [5] was “Toxic” and the MCC50 [6] was “>=200 uM”. The MCC50 [7] was “inactive”, the MCC50 [8] was “>=200 uM” and the MEC50 [9] was over 40 µM.

In the case of CCOC(=O)/C=C/C=C/[C@H]1OC(n2ccc(=O)[nH]c2=O)[C@H](O)[C@@H]1O (some centres undefined), the MCC50 [10] is reported as over 200 µM, the CC50 [1] is reported as over 370 µM and the antiviral activity [11] is reported as “inactive”. The antiviral activity [12] was “inactive”, the “antiviral activity against HSV-1” value [3] was “inactive” and the MCC50 [13] was over 200 µM. For the same molecule, the MCC [14] was over 200 µM, the MCC50 [15] was over 200 µM and the “Antiviral activity against HSV-2” value [16] was “inactive”. It also gave a minimal effective concentration [9] of over 40 µM.

With CCOC(=O)/C=C\C=C\[C@H]1OC(n2cnc3c(N)ncnc32)[C@H](O)[C@@H]1O (some centres undefined) the MCC50 [10] was over 200 µM, the CC50 [1] was 160 µM and the antiviral activity [11] was “inactive”. For the same molecule, the antiviral activity [12] was “inactive”, the “antiviral activity against HSV-1” value [3] was “inactive” and the MCC50 [13] was over 200 µM. The Ki [17] was 13.7 µM, the EC50 [18] was 18 µM and the K inact [19] was 0.59 min⁻¹. For the same molecule, the NAD+ content [20] was 36.2%, the MCC50 [15] was over 200 µM and the “Antiviral activity against HSV-2” value [16] was “inactive”. The Activity [21] was 1.8%, the MCC50 [22] was over 200 µM and the MEC50 [9] was over 40 µM.

With CCOC(=O)/C=C\C=C\[C@H]1OC(n2ccc(=O)[nH]c2=O)[C@H](O)[C@@H]1O (some centres undefined) the MCC50 [10] was over 200 µM, the CC50 [1] was 40 µM and the EC50 [23] was 10 µM. The antiviral activity [11] was “inactive”, the antiviral activity [12] was “inactive” and the “antiviral activity against HSV-1” value [3] was “inactive”. It also gave an MCC50 [13] of over 200 µM, an MCC [14] of over 200 µM and an MCC50 [15] of over 200 µM. The “Antiviral activity against HSV-2” value [16] was “inactive” and the minimal effective concentration [9] was over 40 µM.

With CCOC(=O)/C=C/C=C/[C@H]1OC(n2cnc3c(N)ncnc32)[C@H](O)[C@@H]1O (some centres undefined) the MCC50 [10] was over 200 µM, the CC50 [1] was 175 µM and the K inact [24] was 0.7 min⁻¹. The antiviral activity [11] was “inactive”, the antiviral activity [12] was “inactive” and the “antiviral activity against HSV-1” value [3] was “inactive”. The MCC50 [25] was over 120 µM, the MCC50 [13] was over 200 µM and the Ki [17] was 10 µM. The NAD+ content [20] was 25.9%, the MCC50 [15] was over 200 µM and the “Antiviral activity against HSV-2” value [16] was “inactive”. It also gave an Activity [21] of 3.6%, an MCC50 [22] of over 200 µM and an MEC50 [9] of over 40 µM.

In the case of Nc1ncnc2c1ncn2C1O[C@H](/C=C/C=C(Br)Br)[C@@H](O)[C@H]1O (some centres undefined), the MCC50 [10] is reported as over 35 µM, the CC50 [1] is reported as 11 µM and the antiviral activity [11] is reported as “inactive”. For the same molecule, the antiviral activity [12] was “inactive”, the “antiviral activity against HSV-1” value [3] was “inactive” and the MCC50 [13] was over 35 µM. For the same molecule, the MCC50 [26] was 45 µM, the CC50 [27] was 54 µM and the NAD+ content [28] was 93.1%. For the same molecule, the MCC50 [15] was over 35 µM, the “Antiviral activity against HSV-2” value [16] was “inactive” and the Activity [21] was 48%. For the same molecule, the MCC50 [22] was over 35000 µM and the MEC50 [9] was 6.7 µM.

Source: ChEMBL document CHEMBL1135471, “Sugar-modified conjugated diene analogues of adenosine and uridine: synthesis, interaction with S-adenosyl-L-homocysteine hydrolase, and antiviral and cytostatic effects” (J Med Chem, 2002)
